pIC50: −log10 of the molar value.

19 compounds from ChEMBL document CHEMBL1152956, “Synthesis and cytotoxic activity of 5,6-heteroaromatically annulated pyridine-2,4-diamines” (Bioorg Med Chem, 2009) can be followed below.

Assay [1] concerns MCF7. Kind of assay: Growth inhibition of human MCF7 cells at 20 uM after 96 hrs by crystal violet staining. The settings on record: MCF7, 96 h, read-out: GI. Type of assay: functional. Summed up:
(§1)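 This was a single-concentration screen. Actively dividing cells had 96 h continuous exposure to compound diluted 1000-fold from a DMSO solution into medium. Cells were fixed with glutaraldehyde and stained with crystal violet. Bound dye was redissolved in 70% ethanol and read at OD 570 nm. Growth inhibition was expressed against untreated controls.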

Assay [2] deals with 5637. Kind of assay: Growth inhibition of human 5637 cells at 20 uM after 96 hrs by crystal violet staining. It counts as functional. The settings on record: Homo sapiens, 5637, 96 h; read-out: GI. In short, it runs like this:
as §1

The nature of assay [3]: Growth inhibition of human LCLC-103H cells at 20 uM after 96 hrs by crystal violet staining. Type of assay: functional. The settings on record: read-out: GI. In short, it runs like this: as §1
The test system of assay [4] is MCF7. Kind of assay: Cytotoxicity against human MCF7 cells after 96 hrs by crystal violet staining. It counts as functional, cell-based. The settings on record: MCF7, 96 h. In short, it runs like this:
(§2)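 Compounds were held as 20 mM DMSO stocks at -20 °C and serially diluted in DMSO to working solutions of 20, 10, 5.0, 2.50, 1.25 and […]. Five of these were diluted 1000-fold into medium, with DMSO-only controls. Dividing cells had 96 h continuous exposure, then glutaraldehyde fixation and crystal violet staining. Dye was redissolved in 70% ethanol and read at OD 570 nm. IC50 came from linear regression of log dose–response curves.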

The test system of assay [5] is RT-4. Kind of assay: Cytotoxicity against human RT4 cells after 96 hrs by crystal violet staining. Type of assay: functional, cell-based. The settings on record: RT-4, 96 h. Summed up: as §2
Assay [6] relates to A-427. Kind of assay: Growth inhibition of human A427 cells at 20 uM after 96 hrs by crystal violet staining. The settings on record: A-427, 96 h, read-out: GI. Type of assay: functional. Summed up: as §1
The test system of assay [7] is A-427. Kind of assay: Cytotoxicity against human A427 cells after 96 hrs by crystal violet staining. Type of assay: functional, cell-based. The settings on record: A-427, 96 h. Summed up:
as §2

Assay [8] concerns RT-4. Kind of assay: Growth inhibition of human RT4 cells at 20 uM after 96 hrs by crystal violet staining. It counts as functional. The settings on record: RT-4, 96 h, read-out: GI. Summed up:
as §1

Assay [9] has as its system DAN-G. Kind of assay: Growth inhibition of human DAN-G cells at 20 uM after 96 hrs by crystal violet staining. It counts as functional. The settings on record: read-out: GI. Summed up: as §1
In assay [10] the test system is 5637. Kind of assay: Cytotoxicity against human 5637 cells after 96 hrs by crystal violet staining. It counts as functional, cell-based. The settings on record: Homo sapiens, 5637, 96 h. Summed up:
as §2

The nature of assay [11]: Cytotoxicity against human LCLC-103H cells after 96 hrs by crystal violet staining. Type of assay: functional, cell-based. Summed up:
as §2

The subject of assay [12] is DAN-G. Kind of assay: Cytotoxicity against human DAN-G cells after 96 hrs by crystal violet staining. Type of assay: functional, cell-based. Summed up:
as §2

With `Cc1oc2nc(N(C)C)cc(N)c2c1C`, the inhibition of growth at 20 µM (with MCF7 [1]; in the assay on 5637 [2]; in [3]; in the assay with A-427 [6]; in the assay on RT-4 [8]; with DAN-G [9]) was less than 50% throughout. Further, the pIC50 (in the assay with MCF7 [4]; in the assay on RT-4 [5]; in the assay on A-427 [7]; in the assay with 5637 [10]; in [11]; in the assay on DAN-G [12]) was less than 4.70 each time.

As for `CN(C)c1cc(N)c2cc(-c3ccccc3)c(-c3ccccc3)nc2n1`, the pIC50 was 5.11 in the assay on MCF7 [4]; 4.84 with RT-4 [5]; 5.10 with A-427 [7]; 5.10 with 5637 [10]; 4.86 in assay [11]; 4.94 with DAN-G [12].

With `CN(C)c1cc(N)c2c(-c3ccccc3)c(-c3ccccc3)n(Cc3ccccc3)c2n1`, the inhibition of growth at 20 µM (in the assay with MCF7 [1]; with 5637 [2]; in assay [3]; in the assay on RT-4 [8]; in the assay with DAN-G [9]) was less than 50% each time. In addition, the negative logarithm of the IC50 (pIC50) (with MCF7 [4]; with RT-4 [5]; in the assay with 5637 [10]; in assay [11]; with DAN-G [12]) was less than 4.70 in each case.

On to `Cc1nc2nc(N(C)C)cc(N)c2cc1-c1ccccc1`, for which the inhibition of growth at 20 µM (with MCF7 [1]; in the assay with 5637 [2]; in assay [3]; in the assay on RT-4 [8]; with DAN-G [9]) was less than 50% in each case. Moreover, the pIC50 (with MCF7 [4]; with RT-4 [5]; in the assay on 5637 [10]; in [11]; in the assay on DAN-G [12]) was less than 4.70 in each case.

`CN(C)c1cc(N)c2c(-c3ccccc3)c(-c3ccccc3)oc2n1`: the inhibition of growth at 20 µM (in assay [3]; with RT-4 [8]; with DAN-G [9]) was less than 50% in each case. In addition, the pIC50 with MCF7 [4] was 4.73; in the assay with RT-4 [5] it was less than 4.70; in the assay on A-427 [7], 4.84; in the assay with 5637 [10], 4.83; in assay [11] it was less than 4.70; with DAN-G [12] it was less than 4.70.

For the compound `Cc1c2ccncc2c(C)c2c1[nH]c1ccccc12` [ELLIPTECINE], the pIC50 in the assay with MCF7 [4] is 6.37; with RT-4 [5], 5.92; in the assay with A-427 [7], 6.05; with 5637 [10] it was 6.05; in assay [11] it was 6.10.

As for `CN(C)c1cc(N)c2c3ccc4ccccc4c3n(C)c2n1`, the inhibition of growth at 20 µM (with 5637 [2]; in assay [3]; with DAN-G [9]) was less than 50% in each case. Moreover, the negative-log IC50 (pIC50) with MCF7 [4] was 4.67; with RT-4 [5], 4.89; in the assay on A-427 [7], 4.84; in the assay on 5637 [10], less than 4.70; in assay [11], less than 4.70; with DAN-G [12], less than 4.70.

With `Nc1cc(N2CCCC2)nc2sc(-c3ccccc3)c(-c3ccccc3)c12`, the pIC50 with MCF7 [4] was 4.86; in the assay on RT-4 [5], less than 4.70; with A-427 [7] it was 5.06; with 5637 [10] it was 5.09; in assay [11], 5.01; with DAN-G [12], 5.09. Further, the inhibition of growth at 20 µM in the assay on RT-4 [8] is less than 50%.

With `Cc1c(-c2ccccc2)sc2nc(N(C)C)cc(N)c12`, the inhibition of growth at 20 µM in assay [3] was less than 50%. Besides, the pIC50 in the assay on MCF7 [4] was 4.87; in the assay on RT-4 [5], 5.21; in the assay on A-427 [7] it was 4.82; in the assay with 5637 [10] it was 4.75; in assay [11], less than 4.70; in the assay with DAN-G [12], 4.79.

In the case of `Cc1c(C)n(Cc2ccccc2)c2nc(N(C)C)cc(N)c12`, the inhibition of growth at 20 µM (in [3]; in the assay on DAN-G [9]) was less than 50% in each case. Moreover, the negative logarithm of the IC50 (pIC50) in the assay with MCF7 [4] is 4.88; in the assay on RT-4 [5] it was 4.71; with A-427 [7], 4.90; in the assay on 5637 [10] it was 4.93; in assay [11], less than 4.70; in the assay with DAN-G [12], less than 4.70.

As for `C=CCn1c(-c2ccccc2)c(-c2ccccc2)c2c(N)cc(N(C)C)nc21`, the inhibition of growth at 20 µM (in [3]; in the assay with DAN-G [9]) was less than 50% throughout. Further, the pIC50 was 5.04 with MCF7 [4]; 4.92 in the assay on RT-4 [5]; 5.41 in the assay with A-427 [7]; 4.77 in the assay with 5637 [10]; less than 4.70 in [11]; less than 4.70 in the assay with DAN-G [12].

Take `Nc1cc(N2CCCC2)nc2nc(-c3ccccc3)c(-c3ccccc3)cc12`: the pIC50 in the assay on MCF7 [4] is 5.39; with RT-4 [5], 4.92; in the assay with A-427 [7] it was 5.36; with 5637 [10] it was 5.56; in [11], 4.90; in the assay with DAN-G [12], 5.20.

As for `COc1ccc(Cn2c3ccccc3c3c(N)cc(N(C)C)nc32)cc1`, the inhibition of growth at 20 µM (with MCF7 [1]; in the assay with 5637 [2]; in assay [3]; with A-427 [6]; with DAN-G [9]) was less than 50% each time. The pIC50 (with MCF7 [4]; in the assay on A-427 [7]; in the assay with 5637 [10]; in assay [11]; with DAN-G [12]) was less than 4.70 each time.

In the case of `CN(C)c1cc(N)c2c3c(n(Cc4ccccc4)c2n1)CCCC3`, the inhibition of growth at 20 µM (in assay [3]; in the assay on DAN-G [9]) was less than 50% in each case. Also, the pIC50 (in assay [11]; with DAN-G [12]) was less than 4.70 throughout.

In the case of `Nc1cc(N2CCCC2)nc2oc(-c3ccccc3)c(-c3ccccc3)c12`, the inhibition of growth at 20 µM (in assay [3]; in the assay with DAN-G [9]) was less than 50% in each case. In addition, the negative logarithm of the IC50 (pIC50) with MCF7 [4] was 4.83; in the assay on RT-4 [5], 4.75; in the assay with A-427 [7] it was 4.86; in the assay with 5637 [10] it was 4.74; in assay [11], less than 4.70; in the assay on DAN-G [12], less than 4.70.

On to `CN(C)c1cc(N)c2c(-c3ccccc3)c(-c3ccccc3)sc2n1`, for which the pIC50 in the assay on MCF7 [4] is 4.79; in the assay on RT-4 [5] it was less than 4.70; in the assay with A-427 [7], 4.95; in the assay with 5637 [10], 5.00; in [11] it was 4.97; with DAN-G [12], 4.82. The inhibition of growth at 20 µM with RT-4 [8] was less than 50%.

Take `Cc1cc2c(N)cc(N(C)C)nc2nc1-c1ccccc1`: the inhibition of growth at 20 µM in assay [3] was less than 50%. Besides, the pIC50 in the assay on MCF7 [4] was 4.93; in the assay on RT-4 [5] it was 5.30; with A-427 [7] it was 4.93; in the assay with 5637 [10], 5.05; in assay [11], less than 4.70; in the assay with DAN-G [12], 4.74.

In the case of `CN(C)c1cc(N)c2ccc3ccccc3c2n1`, the pIC50 in the assay with MCF7 [4] is 5.21; in the assay with RT-4 [5], 5.11; in the assay with A-427 [7], 5.09; in the assay on 5637 [10], 5.00; in [11], 5.05; with DAN-G [12], 4.99.

As to `CN(C)c1cc(N)c2c(n1)[nH]c1c3ccccc3ccc12`, the pIC50 in the assay with MCF7 [4] is 5.12; in the assay on RT-4 [5], 5.18; in the assay with A-427 [7], 5.18; in the assay with 5637 [10], 5.10; in assay [11], 5.01; in the assay with DAN-G [12], 5.01.

Usually pIC50 stands for the negative decadic logarithm of the IC50, by convention in mol/L. Read a high pIC50 as a low IC50.
